In publication PMC4436074 (mBio, 2015):
Where a name gives a salt, the structure may show the parent alone. Read-outs that look alike come from different tables or passages of the source.

Experiments:
Rgg3 = type: binding, Streptococcus pyogenes; conditions: HTS, duplicate; 0.1 µl of 10 mM compound in 30 µl; 180 nM His6-Sumo-Rgg3, 10 nM FITC-SHP2-C8
Outline: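 Approved-drug library (1,280 compounds, DMSO stocks) pinned into assay mix of 1× PBS, 0.1 mg/ml BSA, 0.01% Triton X-100 and 5 mM DTT. Plates were shaken 20 s, then held 15 min at room temperature, and polarization was read at ex 485/em 535 nm. Each plate had 32 DMSO negative-control wells and 32 unlabeled SHP2-C8 (1 mM stock) positive-control wells. % inhibition was scaled between the per-plate control means, and plate Z′ was computed.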

ComR [1] = target: T1, ComR (Streptococcus mutans serotype c, UniProt Q8DWI6); type: binding, S. mutans; conditions: read-out: ComR Avg % inhibition
T1 sequence (Q8DWI6 1-304): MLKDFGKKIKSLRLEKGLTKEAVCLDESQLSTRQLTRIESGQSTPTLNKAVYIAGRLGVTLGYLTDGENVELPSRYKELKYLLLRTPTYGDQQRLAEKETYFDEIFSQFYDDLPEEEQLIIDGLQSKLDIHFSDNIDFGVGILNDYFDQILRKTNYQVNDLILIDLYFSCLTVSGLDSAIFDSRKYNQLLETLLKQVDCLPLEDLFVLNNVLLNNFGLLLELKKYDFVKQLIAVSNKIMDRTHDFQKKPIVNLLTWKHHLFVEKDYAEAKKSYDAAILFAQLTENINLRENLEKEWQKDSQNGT

[2] = test system: Rgg2/3-regulated promoter Pshp2-luxAB (BNL148); test: Pshp2-luxAB luciferase reporter assay, strain BNL148, sSHP2-C8 induced; type: cell-based, S. pyogenes; conditions: for inhibition of SHP-induced light production (transcription): 10 µM compound with 10 nM SHP2-C8, BNL148; for IC50: Streptococcus pyogenes
S. pyogenes cultures = test: Bacterial growth curves; type: cell-based; conditions: 10 µM compound with 10 nM sSHP2-C8, 37°C
Outline: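 S. pyogenes grown at 37°C in chemically defined medium (CDM) to OD600 0.1, then given 10 nM SHP2-C8 alone or with 10 µM test compound. OD600 read every 30 min for 8 h.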

[3] = test system: S. pyogenes strain NZ131 biofilm; test: SHP-dependent biofilm assay, crystal violet staining, strain NZ131; type: cell-based; conditions: 10 nM SHP2-C8, 20 h
Outline: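 NZ131 grown overnight in THY at 30°C, diluted 1:100 into CDM, grown at 37°C to late exponential phase, back-diluted to OD600 0.02 in CDM with 10 nM SHP2-C8 and 2-fold dilutions of test compound (5 to 0.156 µM); 0.1% DMSO controls. At OD600 ~0.1 plated in duplicate, 20 h at 37°C, 5% CO2. Saline wash, dry-fixed, 0.2% crystal violet, A595; ≥3 independent experiments, standard errors.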

[4] = test system: ComR-XIP QS system, PsigX-luxAB; test: PsigX-luxAB reporter; type: cell-based, S. pyogenes; conditions: 10 µM compound, 100 nM XIP, MGAS315(pWAR200)
Outline: (§1)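 PsigX-luxAB reporter strains grown in CDM to OD600 0.1 and incubated with 10 µM test compound plus 100 nM XIP. Decanal (1% in mineral oil) supplied as vapour; sealed plate shaken at 37°C. OD600 and luminescence read every 15 min for 8 h; relative luminescence taken as maximum cps/OD600.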

[5] = test system: Rgg-SHP quorum-sensing pathway, Pshp-luxAB; test: Pshp-luxAB reporter in S. agalactiae A909; type: cell-based; conditions: S. agalactiae (GBS), 5 µM antagonist
Outline: (§2)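 Reporter strains carry shp-promoter–luxAB fusions on a pLZ12-spec plasmid: Pshp1520 in GBS A909, Pshp2 in GGS, Pshp3 in S. porcinus. S. porcinus was given synthetic SHP. Strains grown in CDM to OD600 0.1 and exposed to 5 µM antagonist. Decanal (1% in mineral oil) supplied as vapour. OD600 and luminescence read at 37°C every 15 min for 8 h; relative luminescence taken as maximum cps/OD600.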

[6] = test system: Rgg-SHP quorum-sensing pathway, Pshp-luxAB; test: Pshp-luxAB reporter in S. dysgalactiae GGS-LT1; type: cell-based; conditions: 5 µM antagonist
Outline: as §2

ComR [7] = target: T1, ComR; type: binding, S. mutans; conditions: competition with FITC-XIP
[8] = test system: Rgg-SHP quorum-sensing pathway, Pshp-luxAB; test: Pshp-luxAB reporter in S. porcinus NCTC 10999; type: cell-based; conditions: 5 µM antagonist
Outline: as §2

[9] = test system: ComR-XIP QS system, PsigX-luxAB; test: PsigX-luxAB reporter; type: cell-based, S. mutans; conditions: 10 µM compound, 100 nM XIP, UA159(pWAR304)
Outline: as §1

Rgg2 = test: Pshp2-luxAB luciferase reporter assay, Δrgg3 strain BNL178; type: cell-based, S. pyogenes
Outline: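 Pshp2-luxAB reporter strains grown in CDM to exponential phase (OD600 0.1). Cultures dispensed into wells with 10 nM SHP2-C8 alone or with test compound: 10 µM for the Δrgg3 strain BNL178, 5 µM CsA for the other strains. Decanal (1% in mineral oil) supplied as vapour; plate sealed and shaken continuously at 37°C. OD600 and luminescence read every 15 min for 8 h; relative luminescence taken as maximum cps/OD600.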

RopB = test: PspeB-luxAB reporter, NZ131; type: cell-based, S. pyogenes; conditions: C medium; 10 µM CsA or valspodar; 300 mM NaCl
Outline: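 PspeB-luxAB reporter (speB upstream region–luxAB, integrated) grown in C medium to exponential phase (OD600 0.1). Test compound added at 10 µM; 300 mM NaCl used as the suppressing condition. Decanal vapour supplied; 37°C with shaking. OD600 and luminescence read every 15 min for 8 h; relative luminescence taken as maximum cps/OD600.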

[10] = target: FITC-SHP2-C8 (Streptococcus pyogenes); test: fluorescence polarisation
FITC-XIP (S. mutans) = test: fluorescence polarisation
[11] = target: His6-SUMO-Rgg3 (Streptococcus pyogenes); test: fluorescence polarisation
[12] = read-out: IC50, luciferase assay dose-response

CCCc1nc(C(C)(C)O)c(C(=O)O)n1Cc1ccc(-c2ccccc2-c2nnn[nH]2)cc1 [Olmesartan]
Rgg3 Avg % inhibition (Rgg3): 73%
inhibition (ComR [1]): 1%
inhibition of SHP-induced light production (transcription) [2]: less than 50%

CCC(C)(C)C(=O)O[C@H]1C[C@@H](C)C=C2C=C[C@H](C)[C@H](CC[C@@H]3C[C@@H](O)CC(=O)O3)[C@H]21 [Simvastatin]
Rgg3 Avg % inhibition (Rgg3): 85%
effect on culture growth (S. pyogenes cultures): inhibited culture growth
inhibition (ComR [1]): 10%
inhibition of SHP-induced light production (transcription) [2]: less than 50%
IC50 [2, 12]: > 10000 nM

C/C=C/C[C@@H](C)C(=O)[C@H]1C(=O)N[C@@H](C(C)C)C(=O)N(C)CC(=O)N(C)[C@@H](CC(C)C)C(=O)N[C@@H](C(C)C)C(=O)N(C)[C@@H](CC(C)C)C(=O)N[C@@H](C)C(=O)N[C@H](C)C(=O)N(C)[C@@H](CC(C)C)C(=O)N(C)[C@@H](CC(C)C)C(=O)N(C)[C@@H](C(C)C)C(=O)N1C [Valspodar, [3′-keto-Bmt1-Val2]-cyclosporine]
concentration sufficient to prevent SHP-dependent biofilm development [3]: 0.312 µM
effect on light production of PsigX-luxAB [4]: not affected
fold inhibition of light production [5]: at least 5 fold
fold inhibition of light production [6]: at least 5 fold
binding to ComR (ComR [7]): did not bind to ComR
fold inhibition of light production ([8]; S. porcinus (GES), sSHP stimulated): at least 5 fold
effect on the S. porcinus strain (in words) ([8]; S. porcinus): only a moderate effect
effect on light production of PsigX-luxAB [9]: not affected
effect on culture growth (S. pyogenes cultures): do not display toxic effects on GAS growth
inhibition of transcription in strain with only Rgg2 present (Rgg2): effective at inhibiting transcription
effect on activation of PspeB (luciferase activity) (RopB): unable to block activation of PspeB
inhibition of SHP-induced light production (transcription) [2]: completely abolished light production
IC50 ([2]; read-out: IC50 (nM), luciferase assay dose-response): 252 nM
IC50 [2, 12]: 500 nM

His6-SUMO-Rgg3 (receptor)
Kd [10]: 160 nM

His6-ComR (S. mutans UA159) (receptor)
Kd (FITC-XIP (S. mutans)): 1000 nM

[Cl-].[Na+] [NaCl]
effect on activation of PspeB (luciferase activity) (RopB): abolished luciferase activity

CC(C)(C)NC(=O)[C@@H]1C[C@@H]2CCCC[C@@H]2CN1C[C@@H](O)[C@H](Cc1ccccc1)NC(=O)[C@H](CC(N)=O)NC(=O)c1ccc2ccccc2n1 [Saquinavir mesylate]
Rgg3 Avg % inhibition (Rgg3): 84%
inhibition (ComR [1]): 13%
IC50 [2, 12]: > 10000 nM

CCCc1nc2c(C)cc(-c3nc4ccccc4n3C)cc2n1Cc1ccc(-c2ccccc2C(=O)O)cc1 [Telmisartan]
Rgg3 Avg % inhibition (Rgg3): 99%
inhibition (ComR [1]): 3%
inhibition of SHP-induced light production (transcription) [2]: less than 50%

DILIIVGG [SHP2-C8 (unlabeled synthetic peptide)]
Kd [11]: 220 nM
